Pf gametocyte: inhibitors of late stage P. falciparum gametocyte viability; P. falciparum stage V gametocytes, ATP luminescence, 24 h; inhibition, % at 10.9 µM; 0.065% of 150,000 active;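 active means inhibition above the mean plus 3 SD of compounds within the control limits, set per campaign, cut at about 38% in these data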
WT yeast gro inh: growth inhibition of WT yeast, mitochondrial fusion screen. mitochondrial fusion phenotypic screen, WT strain. inhibition, % at 10 µM. 2.1% of 190,000 active. AID 1362; in the data active means inhibition above about 58%; tested in S. cerevisiae
MT stabilizer: microtubule stabilization, imaging screen; HeLa tubulin immunostaining HCS, 24 h; share of cells brighter than vehicle mean+2SD; % tubulin-high responders, % at 10 µM; 0.83% of 200,000 active; AID 2205;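 active means plate Z-score above 3 for both tubulin-high and condensed-nucleus cell shares, with cell loss under 80%, at 10 µM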;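 further: anti alpha tubulin signal scored within the nucleus-defined area of each cell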
b-catenin transl: alters nuclear translocation of beta-catenin in HeLa cells. immunofluorescence imaging. nuclear translocation activity, % at 5 µM. 0.3% of 190,000 active;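 active means nuclear translocation activity above 50% at 5 µM, with a well cell count of 50 or more; inconclusive means wells under 50 cells across six images, flagged as toxic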;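 further: per-cell ratio of nuclear to cytoplasmic median beta-catenin stain intensity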
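System: HeLa cells, endogenous beta-catenin; compound dosing: 5 µM primary single dose, 0.1% DMSO, 0.02–20 µM confirmation series; incubation: 24 h compound exposure at 37°C, 5% CO2; signal: beta-catenin immunofluorescence imaging with DAPI; evaluation: % activation, nuclear-to-cytoplasmic median beta-catenin signal ratio per cell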
Cl transport mod: modulates chloride dependent transport by human KCC2; Q9H2X9; KCC2 cells, thallium flux FluoZin-2 fluorescence; B-score of Tl+ flux slope (higher = more flux/activation; lower = inhibition) at 10 µM; 2.2% of 190,000 active; AID 1456;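 active means thallium flux slope and its plate-corrected score both differing from the plate sample mean at a set confidence after two filtering rounds, in either direction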;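 further: slope of fluorescence scaled to starting intensity during 10 to 20 s after thallium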
Target sequence (Q9H2X9 whole entry, looked up): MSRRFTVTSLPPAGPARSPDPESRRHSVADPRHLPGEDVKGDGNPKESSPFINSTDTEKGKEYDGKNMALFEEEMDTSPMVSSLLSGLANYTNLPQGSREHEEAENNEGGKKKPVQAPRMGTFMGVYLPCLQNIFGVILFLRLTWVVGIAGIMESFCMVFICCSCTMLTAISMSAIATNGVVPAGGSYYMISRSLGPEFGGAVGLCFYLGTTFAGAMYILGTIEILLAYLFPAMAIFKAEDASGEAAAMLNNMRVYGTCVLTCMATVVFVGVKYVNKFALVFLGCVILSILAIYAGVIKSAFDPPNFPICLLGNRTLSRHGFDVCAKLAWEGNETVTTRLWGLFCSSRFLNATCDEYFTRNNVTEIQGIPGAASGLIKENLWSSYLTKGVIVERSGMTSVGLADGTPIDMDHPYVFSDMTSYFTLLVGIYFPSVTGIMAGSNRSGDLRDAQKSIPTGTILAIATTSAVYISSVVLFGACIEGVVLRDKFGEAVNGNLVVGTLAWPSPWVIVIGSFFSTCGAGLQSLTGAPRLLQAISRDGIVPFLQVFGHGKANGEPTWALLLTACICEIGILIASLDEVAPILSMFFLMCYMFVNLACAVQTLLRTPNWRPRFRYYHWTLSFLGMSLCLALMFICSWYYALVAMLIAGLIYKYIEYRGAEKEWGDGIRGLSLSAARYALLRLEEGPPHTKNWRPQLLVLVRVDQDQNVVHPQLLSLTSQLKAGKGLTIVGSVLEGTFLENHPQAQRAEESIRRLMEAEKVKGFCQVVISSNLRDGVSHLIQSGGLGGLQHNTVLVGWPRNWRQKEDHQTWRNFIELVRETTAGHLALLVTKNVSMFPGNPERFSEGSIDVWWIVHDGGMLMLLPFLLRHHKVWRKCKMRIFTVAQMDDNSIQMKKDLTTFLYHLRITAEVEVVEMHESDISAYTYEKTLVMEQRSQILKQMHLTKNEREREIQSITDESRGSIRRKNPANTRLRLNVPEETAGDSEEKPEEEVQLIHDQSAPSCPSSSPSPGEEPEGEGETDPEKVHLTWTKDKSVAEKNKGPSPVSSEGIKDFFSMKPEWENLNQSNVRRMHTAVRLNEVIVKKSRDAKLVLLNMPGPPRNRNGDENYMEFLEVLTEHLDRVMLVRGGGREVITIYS
KCC2 sec1: KCC2 (human) modulation, secondary assay. HEK293-KCC2, thallium flux, FluoZin2 fluorescence; hits give high values. normalised thallium flux (F/F0 slope) at 10 µM. AID 1713. shares compounds with Cl transport mod. 15% of 3,700 active;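 active means thallium flux slope above the same plate's solvent-only control mean plus 3 SD; inconclusive means the two replicate wells disagree; inactive means no significant difference from solvent-only control wells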
KCC2 bumet counter: bumetanide-insensitive thallium flux in KCC2 cells with ouabain, counter-screen | shares compounds with Cl transport mod | AID 1714 | HEK293-KCC2 + bumetanide/ouabain, thallium flux FluoZin2; hits give high values | normalized thallium flux at 10 µM | 49% of 3,700 active;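 active means thallium entry rate above the same plate's blocked-transporter control wells by more than 3 SD; inconclusive means the two repeat wells disagree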;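 further: raw slope of fluorescence over initial fluorescence between 10 and 20 s after thallium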
KCC2 sec2: confirmation of human KCC2 transport modulators; shares compounds with Cl transport mod; 23% of 3,700 active; HEK293-KCC2, thallium flux FluoZin2 fluorescence; actives lie on both sides; F/F0 rise rate, 10–20 s post-thallium; normalized thallium flux at 10 µM;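 active means thallium flux slope more than 3 SD above or below the plate's solvent-only control mean, mostly below; inconclusive means the two repeat wells disagreed; inactive means no significant shift from solvent-only controls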
HEK293 Tl flux: acts in parental HEK cells, KCC2 counter-screen. 46% of 3,700 active. HEK293 parental cells, thallium flux FluoZin2, ouabain; baseline-ratio fluorescence slope, 10–20 s after thallium. shares compounds with Cl transport mod. thallium flux rate (normalised fluorescence) at 10 µM;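 active means thallium flux rate significantly above the same plate's solvent-only control wells, beyond their mean plus 3 SD; inconclusive means the two replicate wells gave conflicting results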
KCC2 ouabain: confirmation of human KCC2 modulators with ouabain; 48% of 3,700 active; HEK293-KCC2, thallium flux FluoZin2 fluorescence; bidirectional: low = inhibitor, high = activator; AID 1717; raw Tl+ flux slope (below DMSO = inhibition, above = activation) at 10 µM; shares compounds with Cl transport mod;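 active means thallium flux slope beyond 3 SD from same-plate DMSO control mean in most replicates, usually higher, sometimes lower; inconclusive means repeat tests gave conflicting results; inactive means no significant difference from controls in most replicates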;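 further: slope of initial-normalized fluorescence between seconds 10 and 20 after thallium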
HEK293 Tl flux2: parental HEK flux effect, counter-screen 2; shares compounds with Cl transport mod; HEK293 parental, thallium flux FluoZin-2 fluorescence slope; thallium flux slope at 10 µM; 33% of 3,700 active;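 active means thallium flux slope above the same plate's solvent-control mean plus 3 SD in both duplicate wells; inconclusive means duplicate wells that disagreed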;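 further: run without ouabain in cells lacking the KCC2 cotransporter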
Of the large screens only hits and unclear results are named; the others gave an inactive call (follow-up assays come after a bar, where shown). In the library only some 4% were active in any assay of this set; here they are far more common.

Cc1ccc(Cc2c[nH]c(=S)s2)cc1	WT yeast gro inh 68, Cl transport mod 194 | KCC2 sec1 inconclusive | KCC2 bumet counter 0.14 | KCC2 sec2 0.11 | HEK293 Tl flux 0.11 | KCC2 ouabain 0.14 | HEK293 Tl flux2 0.099
OC(COCCOc1ccc(Br)cc1)CN1CCCCC1 (stereo not given)	none (no result: Pf gametocyte)
CC(/C=C\C=C\c1ccccc1)=N\NC(=O)c1cncc(Br)c1	Cl transport mod 12.6 | KCC2 sec1 inconclusive | KCC2 bumet counter 0.0289 | KCC2 sec2 inactive | HEK293 Tl flux 0.0377 | KCC2 ouabain 0.0313 | HEK293 Tl flux2 0.0173
O=S(=O)(NCCc1ccccc1F)c1cccc(S(=O)(=O)N2CCOCC2)c1	none (no result: Pf gametocyte, Cl transport mod) | KCC2 sec1 inactive | KCC2 bumet counter inactive | KCC2 sec2 0.026 | HEK293 Tl flux inactive | KCC2 ouabain inconclusive | HEK293 Tl flux2 inactive
Oc1c(Cl)cc(Cl)cc1/C=N/Nc1ncc(Br)cn1	none
COc1cccc(/C=N/NC(=O)CSc2cccc3cccnc23)c1	Cl transport mod 28 (no result: WT yeast gro inh, MT stabilizer) | KCC2 sec1 inactive | KCC2 bumet counter 0.03 | KCC2 sec2 inactive | HEK293 Tl flux inconclusive | KCC2 ouabain 0.03 | HEK293 Tl flux2 inactive
CN1/C(=C/C(=O)C2CC2)C(C)(C)c2ccccc21	none
Cc1ccc(N2C(=O)C3C(C2=O)C2C=CC3C23CC3)c([N+](=O)[O-])c1 (stereo not given)	none
Cc1[nH]n2c(=O)cc(C(C)C)nc2c1-c1ccccc1	Cl transport mod 6.7 | KCC2 sec1 inconclusive | KCC2 bumet counter 0.015 | KCC2 sec2 inconclusive | HEK293 Tl flux inconclusive | KCC2 ouabain inconclusive | HEK293 Tl flux2 inactive
Cn1c(=O)c2c(ncn2CC(=O)OCC(=O)Nc2cc(Cl)ccc2Cl)n(C)c1=O	none
O=c1c(-c2n[nH]c(=S)n2-c2ccccc2)cccn1Cc1cccc(Cl)c1	none
CCOC(=O)c1sc2nc(C)nc(SCC(=O)N(C)C3CCS(=O)(=O)C3)c2c1C (stereo not given)	Cl transport mod 24 | KCC2 sec1 inactive | KCC2 bumet counter 0.06 | KCC2 sec2 0.052 | HEK293 Tl flux 0.049 | KCC2 ouabain 0.048 | HEK293 Tl flux2 0.046
O=C(NCc1ccccn1)c1cc(S(=O)(=O)N2CCN(c3ccccc3)CC2)ccc1Cl	none (no result: Cl transport mod) | KCC2 sec1 inactive | KCC2 bumet counter inactive | KCC2 sec2 0.0256 | HEK293 Tl flux inactive | KCC2 ouabain inconclusive | HEK293 Tl flux2 inactive
O=C(NNS(=O)(=O)c1ccc(Cl)cc1)c1sccc1-n1cccc1	none (no result: Pf gametocyte, b-catenin transl, Cl transport mod)
CCNC(=S)N=Nc1c(O)[nH]c2ccc(C(C)C)cc12	Cl transport mod 10 | KCC2 sec1 inconclusive | KCC2 bumet counter 0.021 | KCC2 sec2 inactive | HEK293 Tl flux 0.022 | KCC2 ouabain 0.026 | HEK293 Tl flux2 0.016
COc1cc(NC(=O)COC(=O)/C=C/c2c(C)nn(-c3ccc(F)cc3)c2Cl)cc(OC)c1	none
Cc1ccc(Cc2c(C)[nH]c(=S)[nH]c2=O)cc1	none (no result: WT yeast gro inh, MT stabilizer)
NNc1nc2sc3c(c2c(=O)n1Cc1ccccc1)CCC3	Cl transport mod 4.1 (no result: WT yeast gro inh, MT stabilizer) | KCC2 sec1 inactive | KCC2 bumet counter 0.017 | KCC2 sec2 inactive | HEK293 Tl flux inconclusive | KCC2 ouabain inconclusive | HEK293 Tl flux2 inactive
Cc1ccc(C(=O)Nc2ccc(C(=O)N/N=C/c3c[nH]c4ccccc34)cc2)cc1	none
O=C(CSc1ncnc2c(-c3ccc(Cl)cc3)nsc12)c1ccccc1	WT yeast gro inh 78 (no result: Cl transport mod) | KCC2 sec1 0.014 | KCC2 bumet counter 0.028 | KCC2 sec2 inactive | HEK293 Tl flux 0.018 | KCC2 ouabain inconclusive | HEK293 Tl flux2 0.01
O=C(CSc1nnnn1-c1ccccc1F)Nc1nc2ccccc2s1	none
CC(C)Sc1nnc([C@H](Cc2c[nH]c3ccccc23)NC(=O)OC(C)(C)C)o1	Cl transport mod -6.3 | KCC2 sec1 inactive | KCC2 bumet counter inactive | KCC2 sec2 0.028 | HEK293 Tl flux inconclusive | KCC2 ouabain 0.013 | HEK293 Tl flux2 inactive
O=C(CSc1nc2ccccc2c(=O)n1-c1ccc(SC(F)F)cc1)Nc1ccc(N2CCOCC2)cc1	Cl transport mod 4.48 (no result: Pf gametocyte) | KCC2 sec1 inactive | KCC2 bumet counter 0.0145 | KCC2 sec2 inactive | HEK293 Tl flux 0.00999 | KCC2 ouabain inactive | HEK293 Tl flux2 0.0111
N=c1c2c(ncn1CCN1CCOCC1)Oc1cc(O)ccc1C2c1ccccc1 (stereo not given)	none (no result: WT yeast gro inh, MT stabilizer)
CCCC(=Nc1ccccc1OC)C1=C(O)CC(c2ccccc2)CC1=O (stereo not given)	none (no result: b-catenin transl)
O=C(NC(=S)N1CCN(C/C=C/c2ccccc2)CC1)c1c(F)cccc1F	Cl transport mod 6.81 | KCC2 sec1 0.0178 | KCC2 bumet counter 0.0418 | KCC2 sec2 inactive | HEK293 Tl flux 0.0155 | KCC2 ouabain inconclusive | HEK293 Tl flux2 inconclusive
Cc1cc(C#Cc2c(-c3ccccc3)n(C)c3ccccc23)ccc1F	none (no result: WT yeast gro inh, MT stabilizer, b-catenin transl, Cl transport mod)
O=C(NNC1=C(C(=O)C(F)(F)F)CCC1)c1ccc(Br)cc1	Cl transport mod 11.3 | KCC2 sec1 inactive | KCC2 bumet counter 0.0243 | KCC2 sec2 inactive | HEK293 Tl flux 0.0151 | KCC2 ouabain inconclusive | HEK293 Tl flux2 0.0122
Clc1ccc(-n2cc(COCc3ccccc3)nn2)cc1	none
CCc1ccc(NC(=O)CCNS(=O)(=O)c2cccc3nsnc23)cc1	none (no result: Pf gametocyte)
Cc1ccc2nc(Cl)c(/C=N/NC(=O)[C@H]3C[C@@H]3c3ccccc3)cc2c1	none
O=C(O)c1cccc(Nc2nc(Nc3ccccc3)nc(N3CCCC3)n2)c1	Cl transport mod -3 | KCC2 sec1 inactive | KCC2 bumet counter inactive | KCC2 sec2 inactive | HEK293 Tl flux inconclusive | KCC2 ouabain 0.029 | HEK293 Tl flux2 inconclusive
CC1(C)COCN1S(=O)(=O)c1ccc(C(=O)Nc2nnc(-c3ccc(Cl)s3)o2)cc1	Cl transport mod 15 (no result: Pf gametocyte) | KCC2 sec1 inconclusive | KCC2 bumet counter 0.04 | KCC2 sec2 inactive | HEK293 Tl flux inconclusive | KCC2 ouabain 0.035 | HEK293 Tl flux2 inactive
CC(=O)C(N=Nc1ccccc1)(Sc1nnc(-c2ccccc2)n1-c1ccccc1)C(=O)Nc1ccccc1 (stereo not given)	none
Cc1sc(NC(=S)NC(=O)c2ccco2)c(C#N)c1C	Cl transport mod 22 | KCC2 sec1 inactive | KCC2 bumet counter 0.022 | KCC2 sec2 inconclusive | HEK293 Tl flux 0.023 | KCC2 ouabain 0.03 | HEK293 Tl flux2 0.019
CCN1CCN(c2nc(N)c([N+](=O)[O-])c(Nc3ccc(C)c(C)c3)n2)CC1	none

High-throughput results deposited in PubChem by several laboratories.
